The results in this text go back to ChEMBL document CHEMBL1158097, “Kahalalide derivatives from the Indian sacoglossan mollusk Elysia grandifolia” (J Nat Prod, 2006).

One experiment concerns MCF7. The experiment is described as follows: Cytotoxicity against human MCF7 cells after 24 hrs by MTT assay. Particulars: MCF7, 24 h. In kind it is functional, cell-based. In a few lines:
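MCF7 cells were exposed to compounds for 24 h, and viability was read as MTT reduction by absorbance of reduced MTT at 560 nm. DMSO served as control. Data are mean ± SEM, n = 3.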

The nature of experiment [1]: Cytotoxicity against mouse L1578Y cells after 24 hrs by MTT assay. In kind it is functional, cell-based.
The test system of another experiment is HeLa. Kind of experiment: Cytotoxicity against human HeLa cells after 24 hrs by MTT assay. In kind it is functional, cell-based.
Another experiment has as its system H4IIE. The experiment is described as follows: Cytotoxicity against rat H4IIE cells after 24 hrs by MTT assay. The format is functional, cell-based.
In a further experiment the test system is PC-12. Kind of experiment: Cytotoxicity against rat PC12 cells after 24 hrs by MTT assay. The format is functional, cell-based.
The subject of another experiment is Cladosporium herbarum. The experiment is described as follows: Antifungal activity against Cladosporium herbarum DSM 62121 at 5 ug/disk after 24 hrs by agar diffusion assay. In kind it is functional. Particulars: for zone of inhibition at 5 µg/disc: DSM 62121, 24 h, read-out: IZ.
Another experiment deals with Cladosporium cucumerinum. The experiment is described as follows: Antifungal activity against Cladosporium cucumerinum DSM 62122 at 5 ug/disk after 24 hrs by agar diffusion assay. In kind it is functional. The settings on record: for zone of inhibition at 5 µg/disc: DSM 62122, 24 h, read-out: IZ.
In a further experiment the test system is Saccharomyces cerevisiae. Kind of experiment: Antifungal activity against Saccharomyces cerevisiae DSM 1333 at 5 ug/disk after 24 hrs by agar diffusion assay. The format is functional, organism-based.
Another experiment deals with Bacillus subtilis. Kind of experiment: Antibacterial activity against Bacillus subtilis DSM 2109 at 5 ug/disk after 24 hrs by agar diffusion assay. The format is functional, organism-based.
The test system of a further experiment is Escherichia coli. Kind of experiment: Antibacterial activity against Escherichia coli DSM 10290 at 5 ug/disk after 24 hrs by agar diffusion assay. In kind it is functional, organism-based.

pIC50: −log10 of the molar value. The source made the active and inactive calls. The rule behind the calls is not given here.

In turn, `C/C=C1\NC(=O)[C@H](Cc2ccccc2)NC(=O)[C@@H](C(C)C)NC(=O)[C@@H]([C@H](C)CC)NC(=O)[C@H](NC(=O)[C@H](NC(=O)[C@H](CCCN)NC(=O)[C@H]2CCCN2C(=O)[C@H](NC(=O)[C@@H](NC(=O)[C@@H](NC(=O)[C@H](NC(=O)CCCC(C)C)C(C)C)[C@@H](C)O)C(C)C)C(C)C)[C@H](C)CC)[C@H](C)OC(=O)[C@H](C(C)C)NC1=O` [KAHALALIDE F] gave a negative logarithm of the IC50 (pIC50) with MCF7 of 6.66. In addition, the IC50 in experiment [1] was 4.26 µM. The result with HeLa, in the experiment on H4IIE, in the experiment with PC-12, in the experiment on Saccharomyces cerevisiae, in the experiment with Bacillus subtilis and in the experiment with Escherichia coli was inactive. Moreover, the zone of inhibition at 5 µg/disc in the experiment with Cladosporium herbarum worked out at 17 mm; in the experiment on Cladosporium cucumerinum, 24 mm.

With `C/C=C1\NC(=O)[C@H](Cc2ccccc2)NC(=O)C(C(C)C)NC(=O)C(C(C)C)NC(=O)[C@H](NC(=O)[C@H](NC(=O)[C@H](CCCN)NC(=O)[C@H]2CCCN2C(=O)C(NC(=O)C(NC(=O)C(NC(=O)[C@@H](CCC(=O)O)NC(=O)CCCCCC(C)C)C(C)C)C(C)C)C(C)C)[C@@H](C)CC)[C@@H](C)OC(=O)C(C(C)C)NC1=O` (some centres undefined) [KAHALALIDE R], in the experiment with MCF7, the pIC50 was 6.85. The molecule also yielded an IC50 in [1] of 4.28 µM. Besides, the result in the experiment on HeLa, in the experiment on H4IIE, in the experiment with PC-12, in the experiment on Saccharomyces cerevisiae, in the experiment on Bacillus subtilis and in the experiment with Escherichia coli was inactive. In addition, the zone of inhibition at 5 µg/disc was 16 mm in the experiment on Cladosporium herbarum and 24 mm in the experiment on Cladosporium cucumerinum.

Molecule `C/C=C1\NC(=O)[C@H](Cc2ccccc2)NC(=O)C(C(C)C)NC(=O)C(C(C)C)NC(=O)[C@H](NC(=O)[C@H](NC(=O)[C@H](CCCN)NC(=O)[C@H]2CCCN2C(=O)C(NC(=O)C(NC(=O)C(NC(=O)[C@@H](CCC(=O)O)NC(=O)CCCC(O)CC(C)C)C(C)C)C(C)C)C(C)C)[C@@H](C)CC)[C@@H](C)OC(=O)C(C(C)C)NC1=O` (some centres undefined) [KAHALALIDE S] showed a negative logarithm of the IC50 (pIC50) in the experiment with MCF7 of 5.45. In addition, the outcome with Cladosporium herbarum, with Cladosporium cucumerinum, in the experiment on Saccharomyces cerevisiae, in the experiment with Bacillus subtilis and in the experiment with Escherichia coli was inactive.

For the molecule NYSTATIN, the inhibition zone (IZ) with Cladosporium herbarum came to 19 mm; in the experiment on Cladosporium cucumerinum, 39 mm.

For the molecule `CC(C)CCCCCC1CC(=O)N[C@H](C)C(=O)N[C@H](C)C(=O)NC(CC(C)C)C(=O)N2CCC[C@H]2C(=O)NC(CC(C)C)C(=O)N[C@@H](Cc2c[nH]c3ccccc23)C(=O)O1` (some centres undefined) [KAHALALIDE E], the pIC50 in the experiment on MCF7 was 5.35.
